Source: ChEMBL document CHEMBL1137223, “Antileishmanial pyrazolopyridine derivatives: synthesis and structure-activity relationship analysis” (J Med Chem, 2004)
“And” between values parts separate entries of the source, which are not always exact repeats. Identical values can stand only once.

Experiments:
Leishmania amazonensis = test: Tested for growth inhibitory activity against Leishmania amazonensis promastigotes; type: functional, organism-based
Outline: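 L. amazonensis promastigotes (MHOM/BR/77/LTB0016), grown at 25 °C in LIT medium with 10% heat-inactivated FCS, harvested late log phase, adjusted to 4×10^6/mL. Drugs in DMSO (≤1.6% v/v) at 160 to 5 μg/mL; 24 h incubation; parasites counted in Neubauer chamber; inhibition versus DMSO and untreated controls; IC50 by linear regression of inhibition against log concentration.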

[1] = pKa was determined; type: physicochemical
[2] = Partition coefficient (logP); type: physicochemical; conditions: octanol/water
Outline: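 Shake-flask octanol/aqueous buffer pH 7.4 partition; compound stock 4 × 10^-3 M in 1,4-dioxane; phases shaken 1 h at 25.0 ± 0.1 °C, centrifuged 15 min; both layers read by UV at λmax 320–354 nm; three replicates. P taken as quotient of buffer and octanol concentrations. Some values instead calculated from unsubstituted parent log P plus hydrophobic fragmental constants (log PX = log PH + πX).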

SMILES	IC50 (Leishmania amazonensis)	pKa [1]	logP [2]
CCN(CC)Cc1cc(Nc2ccnc3cc(Cl)ccc23)ccc1O.Cl	0.34 µg/mL and 950 nM		
CCOC(=O)c1cnc2c(c(C)nn2C)c1Nc1cccc([N+](=O)[O-])c1	6.11 µg/mL and 17.2 µM	8.38	0.68
CCOC(=O)c1cnc2c(c(C)nn2C)c1Nc1ccccc1	30.7 µg/mL and 98.9 µM	8.23	0.96
CCOC(=O)c1cnc2c(c(C)nn2C)c1Nc1ccc(Cl)cc1	1.34 µg/mL and 3.89 µM	7.98	1.32
CCOC(=O)c1cnc2c(c(C)nn2C)c1Nc1ccc(F)cc1	12.8 µg/mL and 39 µM	8.14	0.7
CCOC(=O)c1cnc2c(c(C)nn2C)c1Nc1ccc([N+](=O)[O-])cc1	114 µg/mL and 321 µM	8.8	0.68
CCOC(=O)c1cnc2c(c(C)nn2C)c1Nc1ccc(Br)cc1	4.57 µg/mL and 11.7 µM	8.39	1.82
CCOC(=O)c1cnc2c(c(C)nn2C)c1Nc1ccc(OC)cc1	10.9 µg/mL and 32 µM	8.07	0.94
CCOC(=O)c1cnc2c(c(-c3ccccc3)nn2-c2ccccc2)c1Nc1ccc(O)cc1	0.34 µg/mL and 750 nM		3.09
CCOC(=O)c1cnc2c(c(C)nn2C)c1Nc1cccc(Cl)c1	4.79 µg/mL and 13.9 µM	9.05	1.67
CCOC(=O)c1cnc2c(c(C)nn2-c2ccccc2)c1Nc1ccc(O)c(CN(CC)CC)c1	0.18 µg/mL and 390 nM		2.05
CCOC(=O)c1cnc2c(c(C)nn2C)c1Nc1ccc(O)cc1	1.37 µg/mL and 4.2 µM	9.98	1.14
CCOC(=O)c1cnc2c(c(C)nn2C)c1Nc1cccc(OC)c1	7.45 µg/mL and 21.9 µM	7.64	0.94
CCOC(=O)c1cnc2c(c(-c3ccccc3)nn2-c2ccccc2)c1Nc1ccc(O)c(CN(CC)CC)c1	0.06 µg/mL and 120 nM		3.45
CCOC(=O)c1cnc2c(c(C)nn2C)c1Nc1cccc(C)c1	4.82 µg/mL and 14.9 µM	7.06	2.27
CCOC(=O)c1cnc2c(c(C)nn2-c2ccccc2)c1Nc1ccc(O)cc1	0.21 µg/mL and 550 nM		1.69
CCOC(=O)c1cnc2c(c(C)nn2C)c1Nc1ccc(C)cc1	10.6 µg/mL and 32.6 µM	8.61	1.52
N=C(N)c1ccc(OCCCCCOc2ccc(C(=N)N)cc2)cc1.O=S(=O)(O)CCO	0.27 µg/mL and 460 nM		
